MEKK2 mut-MEK5: signal of MEK5 binding to mutant human MEKK2 PB1 domain | 290,000 tested, 0.35% active | percent response, % at 10 µM | bead flow cytometry, Alexa488-MEK5 binding to MEKK2 mutant; in the data active means percent response above about 24%, passing the limit was not always enough
MEKK3 PB1 HTS: MEKK3-MEK5 PB1 interaction, increase or decrease; 290,000 tested, 1.4% active; bead-based flow cytometry, Alexa488-MEK5 binding to MEKK3; actives lie on both sides; 0 = blocked by unlabeled MEK5, 100 = vehicle; Q99759; binding response (% of control), % at 10 µM;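 active means binding response more than 3 SD above or below the average of its plate-row segment, actives on both sides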;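 further: Alexa488 bead fluorescence after subtracting the streptavidin-only scavenger bead signal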
MEKK2 WT-MEK5: raises or lowers MEK5 binding to wildtype human MEKK2 PB1 domain. Q9Y2U5. bead flow cytometry, Alexa488-MEK5 binding to MEKK2 WT; actives lie on both sides. binding response (% of control), % at 10 µM. 290,000 tested, 1.1% active. AID 1531; in the data active means binding response below about 67% or above about 130%
UBC13 polyUb: blocks human UBC13 polyubiquitin chain formation | 330,000 tested, 0.47% active | AID 485273 | TR-FRET | inhibition, % at 20 µM | P61088; in the data active means inhibition above about 45%, passing the limit was not always enough
Target sequence (P61088 whole entry, looked up): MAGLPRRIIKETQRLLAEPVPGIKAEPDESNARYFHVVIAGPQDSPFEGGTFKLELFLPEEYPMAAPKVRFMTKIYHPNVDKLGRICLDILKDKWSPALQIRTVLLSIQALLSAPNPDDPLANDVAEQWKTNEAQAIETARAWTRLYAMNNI
Apaf1 inhib: blocks human Apaf-1 apoptosome activity; O14727; reconstituted apoptosome caspase-3 activity, DEVD-Rh110 fluorescence; inhibition, % at 20 µM; 330,000 tested, 0.71% active; AID 489030; active means inhibition of at least 40% at 20 µM;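 further: plate controls were DMSO wells for no effect and DEVD-CHO caspase inhibitor wells for full effect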
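Assay system: Apoptosome proteins | Medium: pH 7.5 Hepes buffer with CHAPS, BSA, DTT | Also added: Cytochrome c and DEVD-Rh110 substrate | Times: 30 min plus 50 min, RT | Detection: Rhodamine 110 fluorescence at Ex 480/Em 540 nm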
UCH37 inh: inhibitors of human deubiquitinating enzyme UCH37 | AID 588478 | 330,000 tested, 0.33% active | purified proteasome/UCH37, Ub-AMC cleavage fluorescence | inhibition, % (test concentration not listed);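 active means mean inhibition over replicate wells above about 20%, limit read from the data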;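 further: 0% = compound-free wells with enzyme and 100% = wells lacking proteasome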
Target sequence (Q9Y5K5 whole entry, looked up): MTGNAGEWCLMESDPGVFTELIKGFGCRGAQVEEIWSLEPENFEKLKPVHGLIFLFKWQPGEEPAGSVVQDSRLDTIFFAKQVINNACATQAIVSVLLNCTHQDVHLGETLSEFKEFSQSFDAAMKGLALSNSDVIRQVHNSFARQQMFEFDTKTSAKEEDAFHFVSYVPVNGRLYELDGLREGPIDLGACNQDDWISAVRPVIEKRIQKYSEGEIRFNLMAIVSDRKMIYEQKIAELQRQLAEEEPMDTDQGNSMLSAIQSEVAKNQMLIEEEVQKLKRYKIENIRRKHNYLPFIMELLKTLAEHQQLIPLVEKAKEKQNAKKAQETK
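Assay system: Proteasome-bound UCH37. Buffer or medium: pH 7.4 Tris-HCl (50 mM) with ovalbumin, ATP-MgCl2, DTT. Incubation: 30 min preincubation with enzyme, 25 min cleavage at room temperature. Measured by: fluorescence, ex 355 nm, em 460 nm. Read-out basis: percent inhibition. Control set: wells without proteasome as full block, compound-free enzyme plus substrate as uninhibited.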
MEKK2wt confirm: raises or lowers MEK5 binding to wildtype human MEKK2, retest; shares compounds with MEKK3 PB1 HTS; binding response (% of control), % at 10 µM; 5,900 tested, 2.4% active; bead flow cytometry, Alexa488-MEK5 binding to MEKK2 WT; actives lie on both sides; in the data active means binding response below about 16% or above about 210%; inactive means in between
MEKK2mut confirm: signal of MEK5 binding to mutant human MEKK2, retest | percent response, % at 10 µM | bead flow cytometry, Alexa488-MEK5 binding to MEKK2 mutant | 5,900 tested, 2% active | AID 1893 | shares compounds with MEKK3 PB1 HTS; in the data active means percent response mostly above about 71%, no sharp cut-off; inactive means mostly below about 38%;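 further: higher means compound restores mutant binding toward wildtype level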
MEKK3 confirm: MEKK3-MEK5 PB1 inhibition, single concentration confirmation; binding response (% of control), % at 10 µM; shares compounds with MEKK3 PB1 HTS; 5,900 tested, 1.8% active; AID 1894; bead flow cytometry, Alexa488-MEK5 binding to MEKK3; active compounds read low;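 active means binding response below 72% of control, or above a set upper limit, though filed actives all read lower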;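 further: 100% = DMSO only wells and 0% = binding blocked by excess unlabeled MEK5; lower values mean stronger disruption of MEK5 binding to MEKK3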
Numbers without * were called inactive; i = inactive; . = no result shown; ! = not active in a repeat; [ ] = remark or other dose. Sampled rows, rich in hits. Any-hit rate of the full collection: about 3%.

SMILES	MEKK2 mut-MEK5	MEKK3 PB1 HTS	MEKK2 WT-MEK5	UBC13 polyUb	Apaf1 inhib	UCH37 inh	MEKK2wt confirm	MEKK2mut confirm	MEKK3 confirm
C=CCN1C(C(=O)c2ccccc2)=C(OC(=O)COc2ccccc2)c2ccccc2S1(=O)=O	-2.0	96.0	96.0	.	.	6.7	.	.	.
CC(=O)c1sc(NC(=O)C(C)C)nc1C	5.0	105.0	107.0	-9.5	2.4	3.7	.	.	.
CC12CC3CC(C)(C1)CC(C(=O)Nc1nn[nH]n1)(C3)C2	9.0	100.0	103.0	3.5	-0.4	-1.1	.	.	.
Cc1ccc(CNC(=O)CCC2CCCN(Cc3ccc4cccc(F)c4n3)C2)o1 (centres undefined)	20.0	106.0	120.0	4.3	4.1	-1.6	.	.	.
O=C(CNC(=O)c1ccc(Cl)cc1Cl)NCC1CCCO1 (centres undefined)	-3.0	101.0	96.0	4.4	6.5	2.3	.	.	.
COc1ccc(CCNC(=O)CCN2C(=O)COc3ccccc32)cc1OC	-10.0	81.0*[inhibitor]	90.0	-2.7	-17.8	-0.5	100.0	-3.0	98.0
CN(C)CC/C=C1\c2ccccc2Sc2cc(F)c(Cl)cc21	.	.	.	30.6	9.1	6.9	.	.	.
CS(=O)(=O)N1N=C(c2cccs2)CC1c1ccccc1F (centres undefined)	3.0	99.0	-4.0*[inhibitor]	2.7	3.7	3.0	102.0	6.0	105.0
O=C(CCCCn1c(=O)[nH]c2ccccc2c1=O)NC1CCN(Cc2ccccc2)CC1	-2.0	106.0	103.0	28.4	6.5	1.3	.	.	.
Cc1c(/C=C2\SC(=O)N(CC(=O)Nc3ccc4c(c3)OCO4)C2=O)c2ccccc2n1C	-21.0	2.0*[inhibitor]	-2.0*[inhibitor]	-1.8	-1.3	-2.3	97.0	-2.0	99.0
N#CC1=C(N)Oc2cc(N)ccc2C1c1ccccc1Cl (centres undefined)	-2.0	100.0	102.0	3.6	9.1	-19.5	.	.	.
O=C(CS(=O)CC(=O)N(c1ccccc1)C(C(=O)NC1CCCC1)c1cccs1)Nc1ccc(F)cc1 (centres undefined)	3.0	101.0	100.0	-0.4	6.1	.	.	.	.
CCOc1ccc(-n2c(SCc3ccc(C#N)cc3)nnc2-c2cccnc2)cc1	0.0	98.0	94.0	7.0	8.3	5.1	.	.	.
COC(=O)Cc1cc(=O)[nH]c(/N=C(\N)Nc2ccccc2)n1	5.0	103.0	108.0	16.8	-4.5	.	.	.	.
Cc1nnc(SCC(=O)NC(C)(C)C)n1CCc1ccccc1	3.0	95.0	98.0	3.9	-3.9	1.1	.	.	.
CCc1nc(N2CCCC2C(=O)O)c2oc3ccccc3c2n1 (centres undefined)	-19.0	57.0*[inhibitor]	72.0	2.9	-0.8	6.0	100.0	4.0	100.0
COc1cccc(NC(=O)C(Sc2nnc(-c3ccncc3)n2-c2ccc(Cl)cc2)c2ccccc2)c1 (centres undefined)	-4.0	87.0	84.0	2.5	25.3	0.9	.	.	.
Cc1ccc(NC(=O)C2CCCN(C(=O)c3ccc(Cl)cc3)C2)cc1C (centres undefined)	0.0	106.0	99.0	-0.1	16.0	3.6	.	.	.
CC1CCN(S(=O)(=O)c2ccc3c(c2)c(=O)c(C(=O)NCc2ccco2)cn3C)CC1	-3.0	93.0	91.0	12.1	22.0	3.4	.	.	.
Cc1ccc(SCCC(=O)NCC2CCCO2)cc1 (centres undefined)	-39.0	2.0*[inhibitor]	1.0*[inhibitor]	-5.2	6.2	5.7	96.0	1.0	102.0
CC(N=c1ccccn1C(=O)Nc1ccc(Cl)cc1)c1ccco1 (centres undefined)	-5.0	99.0	96.0	0.2	7.8	1.7	.	.	.
CCCCCCCC(=O)NNC(=O)c1ccc([N+](=O)[O-])cc1	-2.0	95.0	96.0	-8.5	-4.6	0.7	.	.	.
CC(C)NCC(O)c1ccc(NS(C)(=O)=O)cc1 (centres undefined)	6.0	122.0*!	119.0	7.6	-11.3	4.1	101.0	-5.0	99.0
Nc1c(C(=O)C2CC2)sc2nc(-c3cccs3)cc(C(F)(F)F)c12	-1.0	95.0	59.0*[inhibitor]	-3.7	16.3	-16.9	85.0	-7.0	101.0
CN(C(=O)COC(=O)c1cccc(S(=O)(=O)N(C)c2ccccc2)c1)C1CCCCC1	.	.	.	-0.2	14.5	2.8	.	.	.
SMILES	MEKK2 mut-MEK5	MEKK3 PB1 HTS	MEKK2 WT-MEK5	UBC13 polyUb	Apaf1 inhib	UCH37 inh	MEKK2wt confirm	MEKK2mut confirm	MEKK3 confirm
CCCC1Cc2c(sc(NC(=S)NC(=O)c3ccccc3)c2C#N)CO1 (centres undefined)	0.0	134.0*	105.0	-16.7	10.1	4.3	97.0	-3.0	93.0
COc1ccccc1C1CCCN1Cc1nc(-c2ccc(C)s2)oc1C (centres undefined)	-14.0	61.0*[inhibitor]	63.0*[inhibitor]	2.3	1.0	-22.0	107.0	6.0	101.0
N#CCC(=O)Nc1ccc(C(=O)OCC(=O)NC(=O)Cc2ccccc2)cc1	.	.	.	0.7	8.7	0.4	.	.	.
O=C(O)/C=C/C(=O)OC1CC2CCC1C2 (centres undefined)	29.0	134.0*	117.0	-2.7	8.8	1.4	105.0	8.0	105.0
COc1ccc(C(=O)Nc2cc3c(cc2C(=O)O)OCCCO3)c(OC)c1	0.0	104.0	101.0	-2.9	4.1	4.1	.	.	.
CSC(=NC#N)N1CCN(C(=NC#N)SC)CC1	-60.0	2.0*[inhibitor]	1.0*[inhibitor]	-8.1	-0.9	7.3	98.0	-6.0	99.0
CCN1C(=O)C(CC(=O)Nc2ccc(F)cc2)N(Cc2ccco2)C1=S (centres undefined)	3.0	104.0	99.0	-4.5	-9.9	-1.0	.	.	.
CCC(C)NC(=O)c1cc2cc3ccc(OC)cc3nc2s1 (centres undefined)	5.0	126.0*	120.0	35.6	11.4	i	97.0	-4.0	98.0
O=C(NCC(=O)N(c1cccc(F)c1)C(C(=O)NC1CCCC1)c1cccnc1)c1cccs1 (centres undefined)	1.0	129.0*	115.0	13.9	0.0	-0.6	101.0	-4.0	100.0
CN1CCC2(CC1)N=C(c1ccc(F)cc1)C(=S)N2C(=O)c1ccc(C(C)(C)C)cc1	44.0	101.0	147.0*	0.8	2.6	5.8	115.0	2.0	99.0
Cc1cc(NCCCN2CCOCC2)n2ncc(-c3ccc(Cl)cc3)c2n1	23.0	109.0	147.0*	14.7	21.1	-91.6	133.0	19.0	112.0
Cc1ccc(NC(=O)C2(c3cccs3)CCOCC2)cc1C	-1.0	69.0*[inhibitor]	96.0	4.4	0.2	0.1	97.0	-2.0	98.0
CC(=O)Nc1nnc(SCC(=O)N2CCN(Cc3ccccc3)CC2)s1	3.0	75.0*[inhibitor]	105.0	6.4	-3.0	5.3	103.0	-1.0	103.0

High-throughput results from PubChem.
